The values below come from ChEMBL document CHEMBL1138284, “Malaria causal prophylactic activity of imidazolidinedione derivatives” (J Med Chem, 2007).

Active and inactive are the calls of the source. Some results are limits rather than exact numbers.

In data set [1] the test system is Plasmodium yoelii. Put plainly: Protection against Plasmodium yoelii sporozoite infected mice (Mus musculus) as minimal active peroral dose. It counts as functional. In short, it runs like this:
(§1)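 Mice challenged with Plasmodium yoelii sporozoites received a single oral dose of the test compound. Protection was scored at day 6 as the number of parasite-free mice out of 5 per dose group. The minimum active dose was taken as the lowest dose giving activity.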

Data set [2] concerns Plasmodium yoelii. Put plainly: Protection against Plasmodium yoelii sporozoite infected mice (Mus musculus) as minimal active perorally daily dose over 3 days. Type of data set: functional. In outline:
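Mice were challenged with P. yoelii sporozoites and dosed orally once daily for 3 consecutive days (days −1, 0, +1), starting the day before challenge. Protection was scored at day 6 as protected mice out of 5 per dose. The minimum active dose was taken from the dose series.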

A short description of data set [3]: Metabolic stability assessed as half life in mouse liver microsomes. On the technique in general: Liver microsomes are a subcellular fraction often used to study metabolism.
Data set [4] is described as follows: Metabolic stability assessed as half life in human liver microsomes.
The subject of the next data set is Plasmodium cynomolgi. Put plainly: Prophylactic parasite potency against Plasmodium cynomolgi sporozoite challenged rhesus monkey at 30 mg/kg/day Intramuscular dose for 3 days. Type of data set: functional. In outline: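 Rhesus monkeys were inoculated with P. cynomolgi sporozoites and given 30 mg/kg IM once daily for 3 days, starting the day before inoculation; two monkeys per group, with untreated controls. Blood smears were taken daily from day 6 for 21 days, then 3×/week for 4 weeks, then 2×/week to 100 days after the last dose. Patency was the first smear-positive day.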

The test system of data set [5] is Plasmodium yoelii. Put plainly: Protection against Plasmodium yoelii sporozoite infection in mice (Mus musculus) at 10 mg/kg peroral dose. It counts as functional, organism-based. More on the design: dose 10 mg/kg. In outline:
as §1

Data set [6] relates to Plasmodium yoelii. Put plainly: Protection against Plasmodium yoelii sporozoite infected mice (Mus musculus) at 40 mg/kg peroral dose. It counts as functional, organism-based. More on the design: dose 40 mg/kg. In outline:
as §1

The test system of data set [7] is Plasmodium yoelii. Put plainly: Protection against Plasmodium yoelii sporozoite infected mice (Mus musculus) at 160 mg/kg peroral dose. Type of data set: functional, organism-based. More on the design: dose 160 mg/kg. In short, it runs like this:
as §1

Data set [8] is described as follows: Half life in iv dosed rat plasma. It counts as ADME, organism-based.
In data set [9] the test system is Plasmodium yoelii. Put plainly: Protection against Plasmodium yoelii sporozoite infected mice (Mus musculus) at 120 mg/kg peroral dose. More on the design: dose 120 mg/kg. It counts as functional, organism-based.
In data set [10] the test system is Plasmodium yoelii. Put plainly: Protection against Plasmodium yoelii sporozoite infected mice (Mus musculus) at 480 mg/kg peroral dose. Type of data set: functional, organism-based. The arrangement: dose 480 mg/kg.
The test system of data set [11] is Plasmodium falciparum. Put plainly: Antimalarial activity against pyrimethamine-resistant Plasmodium falciparum W2. Type of data set: functional, organism-based.
Data set [12] has as its system Plasmodium falciparum. Put plainly: Antimalarial activity against pyrimethamine-sensitive Plasmodium falciparum D6. It counts as functional, organism-based.
The subject of the next data set is Plasmodium berghei. Put plainly: Antimalarial activity against Plasmodium berghei infected mice (Mus musculus). Type of data set: functional, organism-based.

On to `CC(C)C(=O)N/C(=N/C1=NC(=O)C(=O)N1C(C)C)Nc1ccc(Cl)c(Cl)c1`, for which the values for the Activity in the data set with Plasmodium yoelii [1] and with Plasmodium yoelii [2] were greater than 160 mg/kg and less than 30 mg/kg, respectively.

The half-life is the time needed for the level to fall by half in the phase considered. In the case of `CCC(CC)C(=O)N/C(=N/C1=NC(=O)C(=O)N1C(C)C)Nc1ccc(Cl)c(Cl)c1`, the half-life in [3] (liver microsomes) and in data set [4] (liver microsomes) was greater than 60 min throughout. Further, the figures for the Activity in the data set on Plasmodium yoelii [1], in the data set on Plasmodium yoelii [2] and in the data set on Plasmodium cynomolgi were greater than 160 mg/kg, 7.5 mg/kg and 17 days, respectively.

Consider `CCCC(=O)N/C(=N\C1=NC(=O)C(=O)N1c1ccc(Cl)c(Cl)c1)NC(C)C`, for which the half-life in data set [3] (liver microsomes) and in [4] (liver microsomes) was less than 10 min throughout. In addition, in the data set with Plasmodium yoelii [1], the Activity is less than 10 mg/kg. For the same compound, the result in the data set on Plasmodium yoelii [5], with Plasmodium yoelii [6] and with Plasmodium yoelii [7] was Active.

In the case of `CCC(CC)C(=O)N/C(=N\C1=NC(=O)C(=O)N1c1ccc(Cl)c(Cl)c1)NC(C)C`, the half-life in data set [3] (liver microsomes), in data set [8] and in data set [4] (liver microsomes) was less than 10 min in each case. Further, the Activity is less than 10 mg/kg with Plasmodium yoelii [1] and 15 days with Plasmodium cynomolgi. Further, the result in the data set on Plasmodium yoelii [7] was Active.

Consider `CC(C)N/C(=N/C1=NC(=O)C(=O)N1c1ccc(Cl)c(Cl)c1)NC(=O)C(C)C`, for which the half-life in [3] (liver microsomes) and in data set [4] (liver microsomes) was less than 10 min in each case. The Activity in the data set on Plasmodium yoelii [1] was less than 10 mg/kg. In addition, the outcome in the data set with Plasmodium yoelii [6] and with Plasmodium yoelii [7] was Active.

For the compound `CC(C)N1C(=O)C(=O)N=C1/N=C(/NC(=O)C(C)(C)C)Nc1ccc(Cl)c(Cl)c1`, the half-life in data set [3] (microsomes) and in data set [4] (microsomes) was greater than 60 min each time. Also, the Activity is greater than 160 mg/kg in the data set on Plasmodium yoelii [1], greater than 480 mg/kg with Plasmodium yoelii [2] and 40 days with Plasmodium cynomolgi. The result with Plasmodium yoelii [9] and with Plasmodium yoelii [10] was inactive.

Consider `CCCc1nc(Nc2ccc(Cl)c(Cl)c2)nc(NC(C)C)n1`, for which the outcome with Plasmodium falciparum [11], in the data set with Plasmodium falciparum [12] and with Plasmodium berghei was inactive.

The compound `CC(C)N1C(=O)C(=O)N=C1N/C(=N\C(=O)OC(C)(C)C)Nc1ccc(Cl)c(Cl)c1` returned an Activity with Plasmodium cynomolgi of 68 days.

Consider `CCC(CC)c1nc(Nc2ccc(Cl)c(Cl)c2)nc(NC(C)C)n1`, for which the outcome in the data set on Plasmodium falciparum [11], in the data set with Plasmodium falciparum [12] and in the data set with Plasmodium berghei was inactive. Moreover, the half-life in data set [3] (liver microsomes) and in data set [4] (liver microsomes) was greater than 60 min each time.

Take `CC(C)Nc1nc(Nc2ccc(Cl)c(Cl)c2)nc(C(C)C)n1`: the result with Plasmodium falciparum [11], with Plasmodium falciparum [12] and in the data set with Plasmodium berghei was inactive.
